Test results as given in ChEMBL document CHEMBL1143040, “Aporphine metho salts as neuronal nicotinic acetylcholine receptor blockers” (Bioorg Med Chem, 2007).

How the values were obtained:
Type in all cases: cell-based
[1] = biological target: Neuronal acetylcholine receptor; alpha4/beta2 (Homo sapiens, UniProt P17787+P43681); assay: Displacement of [3H]cytisine from human alpha-4-beta-2 nAChR expressed in SH-EP1 cells
Summary of the method: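 Radioligand displacement used membrane homogenates from a clonal cell line stably expressing human α4β2 nAChR. [3H]cytisine was at 1 nM in saline of 120 mM NaCl, 5 mM KCl, 1 mM MgCl2, 2.5 mM CaCl2, 50 mM Tris, pH 7.0. Nonspecific binding was defined with 10 μM nicotine. Ki was obtained from regression fits by Cheng-Prusoff. Mean ± SEM of four experiments in triplicate.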

[2] = biological target: T1, Neuronal acetylcholine receptor subunit alpha-7 (Homo sapiens, UniProt P36544); assay: Displacement of [125I]alpha-bungarotoxin from human alpha-7 nAChR expressed in SH-SY5Y cells
T1 sequence (P36544 whole entry): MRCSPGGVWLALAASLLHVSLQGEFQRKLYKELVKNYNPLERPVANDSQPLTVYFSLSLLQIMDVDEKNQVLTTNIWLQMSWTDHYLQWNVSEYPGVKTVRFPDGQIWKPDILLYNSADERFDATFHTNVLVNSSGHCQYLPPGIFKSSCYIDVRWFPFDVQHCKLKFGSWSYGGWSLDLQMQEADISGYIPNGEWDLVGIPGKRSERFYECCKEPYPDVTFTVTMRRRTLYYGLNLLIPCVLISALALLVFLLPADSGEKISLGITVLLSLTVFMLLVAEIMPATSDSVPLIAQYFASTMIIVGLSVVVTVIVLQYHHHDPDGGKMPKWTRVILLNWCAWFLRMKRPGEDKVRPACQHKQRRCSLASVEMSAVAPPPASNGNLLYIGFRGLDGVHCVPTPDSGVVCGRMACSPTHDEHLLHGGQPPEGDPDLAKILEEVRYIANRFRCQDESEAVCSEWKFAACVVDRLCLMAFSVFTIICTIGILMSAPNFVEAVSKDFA
Summary of the method: (§1)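 Membrane homogenates from a clonal cell line stably expressing human α7 nAChR. Radioligand was [125I]α-bungarotoxin at 0.2 nM in 140 mM NaCl, 1 mM EDTA, 50 mM Tris-HCl, pH 7.4. Nonspecific binding was defined with 10 μM nicotine. Ki came from non-linear regression fits by Cheng-Prusoff. Mean ± SEM of four experiments, triplicate samples, from at least two membrane preparations.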

[3] = biological target: T1, Neuronal acetylcholine receptor subunit alpha-7; assay: Inhibition of 0.2 nM [125I]alpha-bungarotoxin binding to human alpha-7 nAChR expressed in SH-SY5Y cells; summary of the method: as §1

Chain of Neuronal acetylcholine receptor; alpha4/beta2 (P17787 whole entry): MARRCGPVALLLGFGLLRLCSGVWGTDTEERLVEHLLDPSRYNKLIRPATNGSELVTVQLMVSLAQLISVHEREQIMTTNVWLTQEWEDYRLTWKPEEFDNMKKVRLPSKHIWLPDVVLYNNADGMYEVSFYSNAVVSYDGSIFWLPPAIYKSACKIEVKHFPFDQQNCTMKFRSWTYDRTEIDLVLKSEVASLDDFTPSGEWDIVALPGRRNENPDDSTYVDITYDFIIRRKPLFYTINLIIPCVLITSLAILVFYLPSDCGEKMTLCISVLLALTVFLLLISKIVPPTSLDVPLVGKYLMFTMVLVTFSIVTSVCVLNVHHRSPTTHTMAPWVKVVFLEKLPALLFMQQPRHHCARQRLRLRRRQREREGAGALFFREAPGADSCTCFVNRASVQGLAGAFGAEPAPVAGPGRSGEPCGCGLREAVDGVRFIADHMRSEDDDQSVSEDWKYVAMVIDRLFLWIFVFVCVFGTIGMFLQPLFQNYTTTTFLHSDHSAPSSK
Chain of Neuronal acetylcholine receptor; alpha4/beta2 (P43681 whole entry): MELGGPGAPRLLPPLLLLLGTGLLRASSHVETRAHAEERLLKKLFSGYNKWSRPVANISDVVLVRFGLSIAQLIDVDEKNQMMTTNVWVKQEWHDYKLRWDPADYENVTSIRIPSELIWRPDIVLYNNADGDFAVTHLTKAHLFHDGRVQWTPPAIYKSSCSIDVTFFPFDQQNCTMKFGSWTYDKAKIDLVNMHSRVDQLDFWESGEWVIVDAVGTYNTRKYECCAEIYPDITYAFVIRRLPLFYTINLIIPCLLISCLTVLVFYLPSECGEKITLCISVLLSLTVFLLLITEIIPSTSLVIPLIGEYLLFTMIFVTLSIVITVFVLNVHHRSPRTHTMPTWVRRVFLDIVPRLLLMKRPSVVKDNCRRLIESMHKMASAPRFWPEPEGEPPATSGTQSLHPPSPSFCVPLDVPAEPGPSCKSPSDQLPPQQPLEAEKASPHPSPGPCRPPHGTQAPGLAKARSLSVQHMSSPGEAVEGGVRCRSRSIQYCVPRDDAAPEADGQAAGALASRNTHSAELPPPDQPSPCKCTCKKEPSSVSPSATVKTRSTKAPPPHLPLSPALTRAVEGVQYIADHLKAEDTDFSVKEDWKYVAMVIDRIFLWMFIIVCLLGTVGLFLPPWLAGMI

Compound	IC50 [1] [µM]	Ki [1] [µM]	IC50 [2] [µM]	Ki [2] [µM]	inhibition [3] [%]
COc1cc2c(cc1O)C[C@H]1c3c(cc(OC)c(OC)c3-2)CC[N+]1(C)C	3	0.91	12	10	
COc1cc2c(c(Br)c1O)C[C@H]1c3c(c(Br)c(O)c(OC)c3-2)CCN1C	101	31	114	95	85
COc1cc2c(cc1O)C[C@H]1c3c(c(Br)c(O)c(OC)c3-2)CCN1C [3-BROMOBOLDINE]	99	30	100	83	91
COc1cc2c(cc1O)C[C@H]1c3c(cc(O)c(OC)c3-2)CC[N+]1(C)C [BOLDINE METHIODIDE]	8.2	2.5	18	15	
COc1cc2c(cc1O)C[C@H]1c3c(cc(O)c(OC)c3-2)CCN1C [BOLDINE]	10	3	81	67	
COc1cc2c(cc1OC)-c1c(OC)c(OC)cc3c1[C@H](C2)[N+](C)(C)CC3 [GLAUCINE METHIODIDE]	34	10	21	18	
COc1cc2c(cc1OC)-c1c(OC)c(O)cc3c1[C@H](C2)[N+](C)(C)CC3 [PREDICENTRINE METHIODIDE]	3.2	0.97	27	21	
